These results are taken from ChEMBL document CHEMBL4376873, “Systematic Investigation of Lipophilicity Modulation by Aliphatic Fluorination Motifs” (J Med Chem, 2020).

pIC50: −log10 of the molar value. Bounds are passed on as bounds.

Data set [1] can be described thus: Solubility of compound in aqueous phosphate buffer at pH 7.4 after 24 hrs at 25 degC. In kind it is physicochemical.
Data set [2] addresses Voltage-gated inwardly rectifying potassium channel KCNH2 (Homo sapiens, UniProt Q12809). Description: Inhibition of human ERG assessed as reduction in channel tail current by plate-based planar patch clamp assay. On the technique in general: Patch clamp records ionic current or voltage across a cell membrane.
Data set [3] can be described thus: Intrinsic clearance in human liver microsomes. The following applies: read-out: CLH. In kind it is ADME, Microsome. In outline: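 Metabolic turnover rate in human microsomes, compound added from DMSO stock; reported in μL/min/mg.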
Data set [4] in a line: Lipophilicity, logP of the compound by 19F NMR-based method. The following applies: octanol/water.
Data set [5] is described as follows: Lipophilicity, logD of the compound at 7.4 by the shake flask method. The data set is classed as physicochemical. The conditions noted are these: octanol/water, pH 7.4. In outline:
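Shake-flask partitioning at pH 7.4 (routine AstraZeneca method); concentrations determined by UV detection.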

A short description of data set [6]: Fraction unbound in 10% human plasma by equilibrium dialysis. The data set is classed as ADME, cell-free. In outline: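 Equilibrium dialysis in 10% human plasma, compound added from DMSO stock; fraction unbound determined.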
Background: Equilibrium dialysis compares concentrations on both sides of a semipermeable membrane.

Data set [7] can be described thus: Intrinsic clearance in rat hepatocytes assessed per million cells. The data set is classed as ADME, cell-based, Hepatocyte. The following applies: read-out: CLH. In outline:
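Isolated rat hepatocytes diluted to 1x10⁶ cells/mL, compound added from DMSO stock; metabolism rate expressed as μL/min/10⁶ cells.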

As a reminder, the solubility is how much of the substance goes into solution per volume. A low value points to a poorly soluble substance. In general, pIC50 refers to −log10 of the IC50, conventionally taken in molar units. Usually logP stands for a log measure of how a compound divides between an organic and an aqueous phase. A high value points to a more lipophilic compound. A word on the logD: it is lipophilicity at a set pH, counting ionised and neutral species. Lower therefore signals lower lipophilicity. Usually fraction unbound stands for the share of the substance not bound to proteins or other matrix. Low values mean extensive binding, high ones weak binding.

Chain of Voltage-gated inwardly rectifying potassium channel KCNH2 (Q12809 whole entry): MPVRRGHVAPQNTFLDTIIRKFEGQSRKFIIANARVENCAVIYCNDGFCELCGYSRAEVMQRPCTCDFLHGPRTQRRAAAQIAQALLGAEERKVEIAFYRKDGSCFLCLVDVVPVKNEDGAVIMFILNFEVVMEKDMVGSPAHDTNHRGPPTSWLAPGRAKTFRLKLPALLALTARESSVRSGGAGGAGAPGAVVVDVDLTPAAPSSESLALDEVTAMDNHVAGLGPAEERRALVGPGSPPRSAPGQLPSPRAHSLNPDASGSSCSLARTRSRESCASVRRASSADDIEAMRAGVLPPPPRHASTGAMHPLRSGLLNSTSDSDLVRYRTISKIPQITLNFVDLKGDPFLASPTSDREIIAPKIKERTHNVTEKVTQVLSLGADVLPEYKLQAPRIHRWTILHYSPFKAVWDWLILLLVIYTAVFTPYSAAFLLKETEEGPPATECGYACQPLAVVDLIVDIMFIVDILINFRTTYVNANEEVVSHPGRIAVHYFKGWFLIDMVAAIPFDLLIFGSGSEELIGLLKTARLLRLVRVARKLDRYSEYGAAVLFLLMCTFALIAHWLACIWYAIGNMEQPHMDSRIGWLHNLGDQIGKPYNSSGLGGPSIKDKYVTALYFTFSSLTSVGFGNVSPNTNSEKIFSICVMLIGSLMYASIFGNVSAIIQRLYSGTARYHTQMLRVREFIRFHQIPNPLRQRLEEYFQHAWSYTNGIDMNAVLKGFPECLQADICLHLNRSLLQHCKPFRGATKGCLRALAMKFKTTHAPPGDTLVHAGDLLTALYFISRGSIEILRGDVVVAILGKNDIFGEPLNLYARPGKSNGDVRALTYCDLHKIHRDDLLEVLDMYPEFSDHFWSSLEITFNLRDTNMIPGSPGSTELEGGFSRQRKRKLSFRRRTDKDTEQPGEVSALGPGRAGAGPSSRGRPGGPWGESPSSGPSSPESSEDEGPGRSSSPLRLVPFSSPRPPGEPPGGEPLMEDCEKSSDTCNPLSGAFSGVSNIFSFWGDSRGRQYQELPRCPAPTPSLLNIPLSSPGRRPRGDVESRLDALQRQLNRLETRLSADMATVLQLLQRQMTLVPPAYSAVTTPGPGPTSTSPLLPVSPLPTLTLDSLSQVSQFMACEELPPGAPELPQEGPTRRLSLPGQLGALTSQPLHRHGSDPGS

`CCCCCOc1cccc(CCNCC(=O)N(C)C)c1.Cl` yielded a solubility at 24 h in data set [1] of 779 µM. Also, the pIC50 in data set [2] is 5.74. On to `CCCCOc1cccc(CCNCC(=O)N(C)C)c1.Cl`, for which, in data set [1], the concentration in solution (solubility at 24 h) was 782 µM. For the same compound, the pIC50 in data set [2] was 5.03. In the case of `CN(C)C(=O)CNCCc1cccc(OCCCC(C)(F)F)c1.Cl`, the solubility at 24 h in data set [1] is 1000 µM. Also, the microsomal CLint in data set [3] amounted to 7 µL/min/mg. In data set [2], the pIC50 was 5.12. On to `CN(C)C(=O)CNCCc1cccc(OCC(F)(F)C(C)(F)F)c1`, for which, in data set [4], the logP is 1.6. In data set [4], `CN(C)C(=O)CNCCc1cccc(OCCC(C)(F)F)c1` yielded a lipophilicity (logP) of 1.1. Take `CN(C)C(=O)CNCCc1cccc(OCC(F)(F)C(F)(F)C(F)(F)F)c1`: in data set [4], the logP turned out to be 2.5. In turn, `OCCC(F)(F)CC(F)(F)F` returned a logP in data set [4] of 1.12.

On to `OCCCC(F)CF` (stereo not given), for which the logP in data set [4] was determined as 0.11. In data set [4], `CCCC(O)CF` (stereo not given) yielded a logP of 0.74. On the same count and under the same terms, under `CCC(F)(F)C(C)O` (stereo not given) stands 1.04; under `OCCC(F)CC(F)(F)F` (stereo not given), 0.84; under `FC(F)(F)CCOc1ccc2[nH]ccc2c1`, 2.8.

Take `CC(F)(F)COc1ccc2[nH]ccc2c1`: in data set [4], the logP turned out to be 2.7. As for `OCCCF`, the lipophilicity (logP) in data set [4] was -0.26. Take `OCCCCF`: the logP in data set [4] stood at 0.09.

`CCCC(F)(F)CO`: in data set [4], the logP stood at 1.25. Still for that read-out and setting: the figure for `OCCCC(F)C(F)F` (stereo not given) is 0.52; for `OCC(F)F` it is -0.29. Regarding `CC(F)[C@H](F)CCc1c[nH]c2ccccc12` (stereo not given in full), the logP in data set [4] stood at 2.8. Regarding `CN(C)C(=O)CNCCc1cccc(OCCCC(F)(F)F)c1.Cl`, in data set [1], the concentration in solution (solubility at 24 h) was 900 µM. Besides, in data set [3], the microsomal CLint was < 3 µL/min/mg. In addition, the pH-dependent lipophilicity (logD) in data set [5] was 1.9. Moreover, the fraction unbound in data set [6] came to 0.47. The hepatocyte CLint in data set [7] was found to be 52 µL/min/1e6 cells. In data set [4], `OCCC(F)C(F)F` (stereo not given) gave a logP of 0.29.

`OCCCC(F)F`: the logP in data set [4] came to 0.29. On the same count and under the same terms, the figure for `CCC(F)(F)CCO` is 0.92; for `FCC(F)[C@H](F)Cc1c[nH]c2ccccc12` (stereo not given in full) it is 2.7; for `CCC(F)CCO` (stereo not given) it is 0.75. Turning to `OCCC(F)F`, the logP in data set [4] turned out to be 0.04.

Turning to `CC(F)(F)CCO`, the logP in data set [4] is 0.34.

In data set [4], `CC(O)CCCF` (stereo not given) showed a logP of 0.42. `CCCCc1c[nH]c2ccccc12` had a logP in data set [4] of 3.7. On to `CCC(F)(F)CO`, for which, in data set [4], the logP was 0.67. In the case of `OCC(F)(F)C(F)(F)C(F)(F)C(F)F`, the log partition coefficient (logP) in data set [4] came out at 1.89. Take `OCCC(F)(F)C(F)F`: the log partition coefficient (logP) in data set [4] came to 0.66. `CC(F)(F)C(F)(F)CO`: the logP in data set [4] was determined as 0.87. `OCC(F)(F)C(F)C(F)(F)F` (stereo not given) displayed a log partition coefficient (logP) in data set [4] of 1.53. As to `OCCCC(F)(F)CF`, the logP in data set [4] was 0.58. On to `OCCCC(F)C(F)(F)F` (stereo not given), for which the logP in data set [4] was 1.22. The same measure, in the same setting: the figure for `FC(F)CCOc1ccc2[nH]ccc2c1` is 2.6; for `OCCC(F)CF` (stereo not given) it is -0.12; for `CC(O)CCC(F)F` (stereo not given) it is 0.64. `CC(=O)N1CCC[C@H]1C(=O)OCC(F)F`: in data set [4], the logP came out at 0.02. Turning to `OCCC(F)(F)CF`, in data set [4], the logP came to 0.27.

For the compound `CCCC(O)C(F)F` (stereo not given), the logP in data set [4] amounted to 1.14. `OCCC(F)(F)C(F)(F)C(F)(F)F`: the logP in data set [4] was 2.1. Take `CN(C)C(=O)CNCCc1cccc(OCCCCC(F)(F)F)c1.Cl`: the solubility at 24 h in data set [1] was > 1000 µM. In addition, the microsomal CLint in data set [3] amounted to 10 µL/min/mg. The negative logarithm of the IC50 (pIC50) in data set [2] is 5.02. This compound also had a pH-dependent lipophilicity (logD) in data set [5] of 2.3. The same compound showed a fraction unbound in data set [6] of 0.28. Also, the hepatocyte CLint in data set [7] is 105 µL/min/1e6 cells. `OCC(F)CC(F)(F)F` (stereo not given): the logP in data set [4] came to 0.6. The compound `FCC(F)COc1ccc2[nH]ccc2c1` (stereo not given) came in with a logP in data set [4] of 2.3.

Turning to `CCC(F)CO` (stereo not given), the logP in data set [4] stood at 0.26. As to `FCCCOc1ccc2[nH]ccc2c1`, the log partition coefficient (logP) in data set [4] came out at 2.5.

In data set [1], `CN(C)C(=O)CNCCc1cccc(OCCCC(F)(F)CF)c1.Cl` showed a solubility at 24 h of 870 µM. Besides, the microsomal CLint in data set [3] is < 3 µL/min/mg. For the same compound, the negative logarithm of the IC50 (pIC50) in data set [2] is 4.82. Moreover, the logD in data set [5] was found to be 1.6. Besides, in data set [6], the fraction unbound was 0.47. Also, in data set [7], the hepatocyte CLint came out at 34 µL/min/1e6 cells. As for `OCC(F)(F)CC(F)(F)F`, in data set [4], the log partition coefficient (logP) was 1.04.

As for `CCOC(=O)[C@@H]1CCCN1C(C)=O`, in data set [4], the logP worked out at 0. Consider `OCCCCC(F)F`, for which, in data set [4], the logP came out at 0.66. Still for that read-out and setting: the figure for `CCCOc1ccc2[nH]ccc2c1` is 2.9; for `CC[C@H](F)[C@H](C)O` (racemic) it is 0.68; for `CC[C@@H](F)[C@H](C)O` (racemic) it is 0.68. In data set [4], `CCCCOc1cccc(CCNCC(=O)N(C)C)c1` [EVENAMIDE] came in with a logP of 1.8. As for `OCC(F)(F)F` [TRIFLUOROETHANOL], the logP in data set [4] turned out to be 0.36.
